This is a sample that favours compounds with a hit; in the whole collection about 2.6% have one here.
Xi reactivation = activators of X-chromosome reactivation in mouse fibroblasts. XiGFP mouse fibroblasts, % GFP-positive cells imaging, 3 d; cells co-treated with 5-aza-dC sensitizer; scaled so ellipticine positive control = 100%. activation, % at 7.58 µM. 0.055% of 360,000 active. AID 743238;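 active = mean normalized replicate activation at least 10% and every replicate at or above 10%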
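Assay system: SV40-immortalized XiGFP fibroblast cells, line 68-5-11; buffer or medium: DMEM plus 5-aza-dC sensitizer; compound: one concentration, pinned; timing: compounds 3 days, fix/stain 15 min at room temperature; benchmarks: positive control ellipticine, 6 µM final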
Ecoli rRNA inh = selective bacterial rRNA inhibition in E. coli; E. coli WT GFP vs humanized-ribosome RFP mutants, fluorescence, 24 h; active compounds read low; DMSO median 0, no signal -100; GFP signal change (wild-type ribosome), % (no concentration beside the values); 1.6% of 350,000 active; AID 720706;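 active = significant combined selectivity score with lowered wild-type GFP, culture density cut under 30%, mutant RFP and density less affected; inactive = any of these conditions unmet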
PvdQ inh = P. aeruginosa PvdQ acylase inhibition; purified PvdQ acylase, fluorescence plate reader; inhibition, % at 10 µM; 0.063% of 340,000 active; AID 488965; in the data active = inhibition above about 30%, passing the limit was not always enough
dFosB activator = activators of mouse delta FosB homodimer; purified delta FosB, TAMRA-CDK5 oligo fluorescence polarization; percent of positive-control signal above neutral wells; activation, % at 25 µM; AID 493131; 0.99% of 340,000 active; P13346;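 active = mean activation above about 17%, with every replicate also reaching it, limit read from the data, passing the limit was not always enough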
Target sequence (P13346 whole entry, looked up): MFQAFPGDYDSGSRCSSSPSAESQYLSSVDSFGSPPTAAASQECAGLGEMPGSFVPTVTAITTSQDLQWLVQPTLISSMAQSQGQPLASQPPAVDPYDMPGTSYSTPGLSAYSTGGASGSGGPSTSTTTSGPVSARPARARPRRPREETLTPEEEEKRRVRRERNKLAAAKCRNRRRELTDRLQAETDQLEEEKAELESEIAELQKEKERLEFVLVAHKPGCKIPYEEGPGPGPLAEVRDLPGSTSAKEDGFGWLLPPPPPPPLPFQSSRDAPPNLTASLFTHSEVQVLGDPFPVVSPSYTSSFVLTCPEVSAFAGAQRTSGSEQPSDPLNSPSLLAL
SR-BI HDL uptake = inhibitors of mouse SR-BI mediated HDL lipid uptake | ldlA[mSR-BI] CHO cells, DiI-HDL uptake fluorescence, 3 h | inhibition, % at 12.5 µM | 0.96% of 320,000 active | AID 488896;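 active = mean replicate inhibition of at least 70% and a set share of replicates each scoring 70 or more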
SR-BI uptake up = SR-BI HDL lipid transfer activation; CHO ldlA[mSR-BI] cells, DiI-HDL uptake fluorescence, 3 h; 100 = double the neutral-control signal; activation, % at 12.5 µM; 0.096% of 320,000 active;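 active = mean replicate activation of at least 60% and every replicate at or above 60%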
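Material: SR-BI-overexpressing, LDLR-lacking CHO cells; schedule: compound exposure 3 h, 37 °C; reagent: DiI-labelled HDL at 10 µg/mL final; technique: bottom-read fluorescence, 550/595 nm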
Each line names hits and unclear results; the compound was inactive in the other large screens.

N#C/C(=C(/O)COC(=O)c1ccc(Cl)c(S(=O)(=O)N2CCOCC2)c1)c1nc2ccccc2[nH]1	none
CCOc1ccccc1C(=O)Nc1cc(Cl)ccc1O	SR-BI HDL uptake 86 (no result: Xi reactivation, Ecoli rRNA inh)
O=C(OCc1csc(-c2ccccc2)n1)c1ccc(O)cc1	none
COC(=O)C[C@H]1C[C@H]2c3cc(NC(=O)CN(C)C)ccc3O[C@H]2[C@H](CO)O1	none (no result: PvdQ inh, dFosB activator, SR-BI HDL uptake, SR-BI uptake up)
Cc1ccccc1CSCC(=O)Nc1ccccc1Br	Ecoli rRNA inh -23
COc1cc(/C=C(\C#N)C(N)=O)ccc1OS(=O)(=O)c1ccc(C)cc1	Ecoli rRNA inh -24.0
Cc1ccc(O)c(C2=NOC(O)(C(F)(F)C(F)F)C2)c1 (stereo unspecified)	none (no result: Xi reactivation)
COc1ccc(NC(=S)NNC(=S)Nc2cccc(C(F)(F)F)c2)cc1	Ecoli rRNA inh -24
O=C(COC(=O)c1cc(S(=O)(=O)N2CCCCC2)ccc1N1CCOCC1)NCCc1ccc(F)cc1	Ecoli rRNA inh -20
COc1cc([N+](=O)[O-])cc(/C=N/NC(=O)C(O)(c2ccccc2)c2ccccc2)c1O	none
CC(=O)c1cccc(NC(=O)Nc2csc3c2CCCC3)c1	SR-BI HDL uptake 75
CCCCCCC(=O)Nc1ccc(C(=O)N/N=C/c2cccnc2)cc1	SR-BI HDL uptake inconclusive (no result: Xi reactivation, Ecoli rRNA inh)
COC(=O)c1cccc(NC(=O)c2ccc(OC)c(Cl)c2)c1	Ecoli rRNA inh -30.5 (no result: SR-BI HDL uptake, SR-BI uptake up)
Cc1c2ccncc2cc2c1[nH]c1ccccc12	dFosB activator 78
COC(=O)c1ccccc1NC(=O)C1COc2ccccc2O1 (stereo unspecified)	none (no result: Xi reactivation, Ecoli rRNA inh)
C#CCOCCOCCOCCNc1nc(N2CCN(C(=O)CCCCCCCCCCNC(=O)Cn3cc(CCCCCN)nn3)CC2)nc(N2CCN(C(=O)CCCCCCCCCCNC(=O)[C@H]([C@@H](C)CC)n3cc(CCCCN=C(N)N)nn3)CC2)n1	SR-BI HDL uptake 84 (no result: Xi reactivation, Ecoli rRNA inh)
O=C(O)c1cc(S(=O)(=O)N2CCN(C(c3ccccc3)c3ccccc3)CC2)ccc1Cl	Ecoli rRNA inh -16
COc1ccc(-c2csc3nc(-c4ccccc4OC)oc(=O)c23)cc1	Ecoli rRNA inh -20
O=C(O)C/C(=C\c1ccc(N2CCOCC2)c([N+](=O)[O-])c1)c1nc2ccccc2s1	Ecoli rRNA inh -25 (no result: SR-BI HDL uptake, SR-BI uptake up)
CCOc1ccc(C(C(=O)NC2CCCC2)N(C(=O)c2snc(C(N)=O)c2N)c2cccc(O)c2)cc1 (stereo unspecified)	none
O=C(NCCOC(=O)c1ccc(S(=O)(=O)N2CCOCC2)cc1)c1cccnc1	none (no result: Xi reactivation, Ecoli rRNA inh)
N#CCCN1CCN(C(=S)c2ccc(-c3ccc(Cl)cc3)o2)CC1	Ecoli rRNA inh -28 (no result: Xi reactivation)
Cc1cc(/C=N/Nc2ccc([N+](=O)[O-])cn2)c(C)n1-c1ccccc1	dFosB activator 22 (no result: Xi reactivation, Ecoli rRNA inh)
CCOc1ccc(NC(=S)NCc2ccco2)cc1	Ecoli rRNA inh -19
Cc1nn(CC(=O)NC(C)c2ccccc2)c(=O)c2ccccc12 (stereo unspecified)	none (no result: Xi reactivation, Ecoli rRNA inh)
Cc1ccc(-c2cc(C(=O)N/N=C\c3cnn(C)c3C)c3ccccc3n2)cc1C	SR-BI HDL uptake 96 (no result: Xi reactivation, Ecoli rRNA inh)
Cc1ccc(C(=O)NCC(=O)OCCOc2cccc(Cl)c2)cc1	none
COc1ccc(CCN(C)C(=O)c2cc(-c3ccc(C)cc3)nc3ccccc23)cc1OC	none
COc1cccc(C(=O)Nc2ccc(-c3nc4ccccc4o3)c(O)c2)c1	none (no result: Xi reactivation, Ecoli rRNA inh)
CN(C)CCCN(C(=O)c1cc(Cl)sc1Cl)c1nc2cc3c(cc2s1)OCO3	none
CN(C)S(=O)(=O)Nc1cc(Cl)cc(Cl)c1	Ecoli rRNA inh -37
CC1(c2ccccc2)O[C@@H]2C[C@H]3[C@@H]4CCC5=CC(=O)C=C[C@]5(C)[C@@]4(F)[C@@H](O)C[C@]3(C)[C@]2(C(=O)CO)O1 (stereo partly specified)	Ecoli rRNA inh -22
COc1ccc(F)cc1C(=O)C1CCCN(Cc2cn(C)c3ccccc23)C1 (stereo unspecified)	Ecoli rRNA inh -31
CCSc1nc(-c2ccc(OC)cc2)cc(-c2ccccc2)c1C#N	SR-BI HDL uptake 80 (no result: Xi reactivation)
COc1ccc2c(C)cc(SCC(=O)Nc3cc(C(N)=O)cc(C(N)=O)c3)nc2c1	dFosB activator 68
